Consider nine compounds from paper PMC3515069 (Toxicology, 2012).

In data set [1] the test system is AhR. The settings on record: ref Medjakovic and Jungbauer, 2008; cited from earlier work.
In data set [2] the target is T1, AhR (Homo sapiens, UniProt P35869).
T1 sequence (P35869 11-848): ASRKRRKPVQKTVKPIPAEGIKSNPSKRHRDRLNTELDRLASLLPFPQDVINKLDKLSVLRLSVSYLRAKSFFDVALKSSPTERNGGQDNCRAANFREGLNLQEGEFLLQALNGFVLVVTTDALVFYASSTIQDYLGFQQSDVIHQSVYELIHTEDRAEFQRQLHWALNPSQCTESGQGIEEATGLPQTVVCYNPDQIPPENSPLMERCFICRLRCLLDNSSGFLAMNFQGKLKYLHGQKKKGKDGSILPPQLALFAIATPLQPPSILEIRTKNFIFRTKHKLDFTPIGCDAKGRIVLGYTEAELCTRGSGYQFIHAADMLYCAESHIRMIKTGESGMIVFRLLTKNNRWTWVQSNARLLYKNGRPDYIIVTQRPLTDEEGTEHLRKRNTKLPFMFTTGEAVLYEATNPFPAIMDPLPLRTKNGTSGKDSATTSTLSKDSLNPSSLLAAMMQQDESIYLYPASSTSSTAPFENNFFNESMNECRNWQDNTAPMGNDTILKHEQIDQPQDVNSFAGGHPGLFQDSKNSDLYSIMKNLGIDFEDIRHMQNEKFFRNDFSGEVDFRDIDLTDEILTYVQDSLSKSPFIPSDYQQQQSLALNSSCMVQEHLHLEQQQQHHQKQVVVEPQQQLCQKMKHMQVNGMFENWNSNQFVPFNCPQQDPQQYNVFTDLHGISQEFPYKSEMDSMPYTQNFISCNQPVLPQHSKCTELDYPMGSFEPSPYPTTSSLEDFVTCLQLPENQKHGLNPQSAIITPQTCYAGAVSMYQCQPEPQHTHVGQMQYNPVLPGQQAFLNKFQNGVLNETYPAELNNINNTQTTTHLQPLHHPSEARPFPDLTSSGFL
Nature of the data set: AhR antagonist luciferase assay. It counts as cell-based. As to conditions: human HG2L6.1c3 cells, 10 μM with 10 nM TCDD.

The target of data set [3] is AhR (Mus musculus, UniProt P30561). Nature of the data set: AhR agonist luciferase induction, mouse H1L6.1c2 cells. As to conditions: 10 μM; for AhR-dependent luciferase induction, normalised to maximal TCDD response: 24 hours, 1 nM TCDD = 100%; for AhR agonist activity (in words): luciferase. It counts as cell-based. An outline of the steps:
(§1)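 Mouse H1L6.1c2 (from Hepa1c1c7) and human HG2L6.1c3 (from HepG2) hepatoma lines stably carry firefly luciferase under four DREs upstream of the MMTV promoter. Cells were exposed for 24 h at 37°C to test compound (10 mM DMSO stock) in 0.1% DMSO, TCDD (mouse 1 nM, human 10 nM) or vehicle. Cells were PBS-washed and lysed, and luminescence was read. DMSO background was subtracted and values normalised to TCDD = 100%. S.D., n = 3.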

The target of data set [4] is T2, AhR (Rattus norvegicus, UniProt P41738).
T2 sequence (P41738 10-853): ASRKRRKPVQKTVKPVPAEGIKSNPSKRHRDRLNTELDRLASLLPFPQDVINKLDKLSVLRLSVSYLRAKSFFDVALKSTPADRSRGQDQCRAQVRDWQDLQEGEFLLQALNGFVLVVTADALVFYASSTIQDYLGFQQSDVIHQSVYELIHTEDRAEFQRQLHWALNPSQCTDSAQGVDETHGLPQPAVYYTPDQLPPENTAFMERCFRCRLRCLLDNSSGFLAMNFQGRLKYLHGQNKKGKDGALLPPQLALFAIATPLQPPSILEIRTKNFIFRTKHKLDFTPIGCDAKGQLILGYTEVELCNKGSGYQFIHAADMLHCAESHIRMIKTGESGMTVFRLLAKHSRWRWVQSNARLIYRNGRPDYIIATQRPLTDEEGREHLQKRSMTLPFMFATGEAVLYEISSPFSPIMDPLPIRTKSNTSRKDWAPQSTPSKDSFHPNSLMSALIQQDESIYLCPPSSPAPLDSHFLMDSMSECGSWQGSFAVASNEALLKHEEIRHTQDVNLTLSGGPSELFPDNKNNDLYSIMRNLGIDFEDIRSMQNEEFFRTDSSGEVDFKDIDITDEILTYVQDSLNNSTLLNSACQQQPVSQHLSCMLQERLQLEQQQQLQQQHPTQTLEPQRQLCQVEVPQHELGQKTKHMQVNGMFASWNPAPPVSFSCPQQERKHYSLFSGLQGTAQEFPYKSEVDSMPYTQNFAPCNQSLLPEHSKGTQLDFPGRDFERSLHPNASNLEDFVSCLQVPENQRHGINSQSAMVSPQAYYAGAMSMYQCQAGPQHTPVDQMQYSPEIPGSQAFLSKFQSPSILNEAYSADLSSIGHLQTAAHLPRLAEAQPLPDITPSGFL
It counts as cell-based. The settings on record: rat H4IIE cells; for antagonistic effect (in words): 10 μM Chr-13 or 1 μM Chr-19 with TCDD, qRT-PCR. (In qPCR the cycle at which signal appears reflects the starting amount.)

Data set [5] has as its target T1, AhR. In kind it is cell-based. The settings on record: human MCF-7 cells; for antagonistic effect (in words): 100 μM Chr-13 or 10 μM Chr-19 with TCDD.
Data set [6] has as its target T2, AhR. Nature of the data set: CYP1A1 mRNA induction by qRT-PCR, rat H4IIE cells. As to conditions: for concentration inducing ~20% of the maximal response of 10 nM TCDD: rat H4IIE cells, CYP1A1 mRNA.
Data set [7] deals with T1, AhR. Put plainly: CYP1A1 mRNA induction by qRT-PCR, human MCF-7 cells. The settings on record: for concentration inducing ~20% of the maximal response of 10 nM TCDD: concentrations up to 100 μM.
The target of data set [8] is T1, AhR. Nature of the data set: AhR agonist luciferase induction, human HG2L6.1c3 cells. In kind it is cell-based. The settings on record: 10 μM. An outline of the steps: as §1
In data set [9] the target is T2, AhR.
Data set [10] concerns the target T1, AhR.
Data set [11] concerns the target T1, AhR. The settings on record: human cells; ref Van der Heiden et al., 2007; cited from earlier work.
The target in data set [12] is T2, AhR. As to conditions: rat H4IIE cells; ref Van der Heiden et al., 2007; cited from earlier work.
Data set [13] concerns AhR. As to conditions: ref Ciolino and Yeh, 1999; cited from earlier work.
The target in data set [14] is T1, AhR. As to conditions: MCF-7 cells, EROD analysis; ref Ciolino et al. (1999); cited from earlier work.

Entries after “also recorded” stand apart in the source; their conditions may differ. Read-outs that look alike come from different tables or passages of the source.

Sequence of AhR (Mus musculus, UniProt P30561) (P30561 10-805 limits assumed): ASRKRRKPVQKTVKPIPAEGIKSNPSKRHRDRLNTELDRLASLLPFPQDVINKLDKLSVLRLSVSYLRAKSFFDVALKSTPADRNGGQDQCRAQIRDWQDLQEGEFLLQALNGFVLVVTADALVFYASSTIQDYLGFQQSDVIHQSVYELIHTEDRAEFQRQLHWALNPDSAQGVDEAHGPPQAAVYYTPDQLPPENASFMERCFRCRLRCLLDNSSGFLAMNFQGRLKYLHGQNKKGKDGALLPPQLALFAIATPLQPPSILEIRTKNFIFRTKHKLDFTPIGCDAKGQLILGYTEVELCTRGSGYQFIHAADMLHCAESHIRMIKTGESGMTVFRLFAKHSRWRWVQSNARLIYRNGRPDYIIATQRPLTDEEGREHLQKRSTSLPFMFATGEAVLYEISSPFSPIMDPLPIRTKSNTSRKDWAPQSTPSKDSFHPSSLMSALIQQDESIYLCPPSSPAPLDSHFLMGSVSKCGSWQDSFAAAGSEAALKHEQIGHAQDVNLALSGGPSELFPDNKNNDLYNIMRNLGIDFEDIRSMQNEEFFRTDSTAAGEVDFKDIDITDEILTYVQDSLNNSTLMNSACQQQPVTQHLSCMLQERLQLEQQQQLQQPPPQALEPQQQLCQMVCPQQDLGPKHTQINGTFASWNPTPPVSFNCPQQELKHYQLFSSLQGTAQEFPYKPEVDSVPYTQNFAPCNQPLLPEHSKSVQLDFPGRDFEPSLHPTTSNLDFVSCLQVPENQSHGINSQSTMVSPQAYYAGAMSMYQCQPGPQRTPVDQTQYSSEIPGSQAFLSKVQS
Sequence of AhR (Mus musculus, UniProt P30561) (P11499 whole entry partner): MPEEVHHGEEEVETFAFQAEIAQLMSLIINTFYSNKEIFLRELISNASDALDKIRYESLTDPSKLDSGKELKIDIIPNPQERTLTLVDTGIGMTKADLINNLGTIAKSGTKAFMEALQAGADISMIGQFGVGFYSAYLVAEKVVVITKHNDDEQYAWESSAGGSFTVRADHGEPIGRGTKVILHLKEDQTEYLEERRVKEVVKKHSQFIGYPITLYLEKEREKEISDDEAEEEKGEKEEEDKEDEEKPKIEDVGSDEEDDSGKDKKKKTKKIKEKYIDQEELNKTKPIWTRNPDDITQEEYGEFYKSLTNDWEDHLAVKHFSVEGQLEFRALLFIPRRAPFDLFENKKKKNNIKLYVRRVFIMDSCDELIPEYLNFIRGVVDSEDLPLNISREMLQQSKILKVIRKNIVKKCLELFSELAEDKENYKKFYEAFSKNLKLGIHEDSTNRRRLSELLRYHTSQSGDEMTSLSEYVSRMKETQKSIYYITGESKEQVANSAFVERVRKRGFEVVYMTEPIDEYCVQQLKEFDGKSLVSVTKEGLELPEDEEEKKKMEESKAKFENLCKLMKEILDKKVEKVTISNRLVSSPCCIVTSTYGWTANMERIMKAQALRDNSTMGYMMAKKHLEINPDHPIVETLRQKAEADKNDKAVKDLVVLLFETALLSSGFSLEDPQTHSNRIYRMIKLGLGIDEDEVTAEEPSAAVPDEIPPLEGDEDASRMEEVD
Sequence of AhR (Mus musculus, UniProt P30561) (O08915 whole entry partner): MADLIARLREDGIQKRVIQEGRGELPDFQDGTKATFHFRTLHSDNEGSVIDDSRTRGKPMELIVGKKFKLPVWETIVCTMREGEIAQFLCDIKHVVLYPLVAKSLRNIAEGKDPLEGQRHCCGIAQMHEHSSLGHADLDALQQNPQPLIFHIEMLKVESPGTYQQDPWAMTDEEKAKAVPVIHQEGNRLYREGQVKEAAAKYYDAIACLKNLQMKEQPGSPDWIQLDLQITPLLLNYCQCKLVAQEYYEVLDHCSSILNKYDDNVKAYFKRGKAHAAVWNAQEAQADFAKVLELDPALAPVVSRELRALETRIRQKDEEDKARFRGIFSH

As for `COc1ccc(-c2coc3cc(O)cc(O)c3c2=O)cc1` [Biochanin A], in [1], the “less potent than TCDD” value is 100 fold.
For the compound `Nc1oc2ccccc2c(=O)c1-c1ccc(Cl)cc1` [Chr-4], the “AhR antagonist activity (in words)” value in [2] was “antagonised”.
As to `COc1ccc2c(=O)c(-c3ccc(Cl)cc3)c(N)oc2c1` [Chr-13, 2-amino-3-(4′-chlorophenyl)-7-methoxychromen-4-one], the figures for the “AhR-dependent luciferase induction, normalised to maximal TCDD response” value in [3] and in [3] (listed as Chr 13) were 50% and “greater than 30%”, respectively. The “AhR agonist activity (in words)” value in [3] is reported as “strong agonist”. In addition, in data set [2], the “AhR antagonist activity (in words)” value is on record as “antagonised; also recorded: strong antagonist”. The “background induction, % of the maximal induction” value in data set [4] (10 μM Chr-13 added to TCDD C/R curve) is ~ 25%. The “antagonistic effect (in words)” value in data set [4] was “no antagonistic effects”; in data set [5] (qRT-PCR), “weak antagonist”. In data set [5] (100 μM Chr-13), the “reduction of the potency of TCDD” value is on record as 5 fold. In addition, the midpoint of the response in [6], the EC50, lay at 41.5 µM. Besides, the “concentration inducing ~20% of the maximal response of 10 nM TCDD” value was 10 µM in [6] and “no response was detected” in data set [7] (human MCF-7 cells, CYP1A1 mRNA). In addition, the “EC50 (95% Confidence interval)” value in [7] (human MCF-7 cells, CYP1A1 mRNA, 4 hours, assuming maximal response is reached) is given as “could not be obtained; also recorded: No agonistic effect”.
With `COc1ccc(-c2cc3cc(Cl)ccc3oc2=O)cc1` [Chr-19, 6-Chloro-3-(4′-methoxy)phenylcoumarin], the entries for the “AhR agonist activity (in words)” value in data set [3] and in data set [8] were “weak agonist” and “induced significant levels; also recorded: weak agonist”, respectively. The “AhR antagonist activity (in words)” value in [2] is reported as “antagonised; also recorded: antagonist”. Besides, the “antagonistic effect (in words)” value in data set [4] is given as “no shift of the TCDD curve to the right”; in [5] (qRT-PCR) it was “weak antagonist”. Further, the “reduction of the potency of TCDD” value in [5] (10 μM Chr-19) was determined as 3 fold. In addition, the “reduction of the response to 10 nM TCDD” value in data set [5] (qRT-PCR, 10 μM) is on record as 10%. Further, the 50% effective concentration (EC50) – broadly, the midpoint of the concentration-response curve – in data set [9] was found to be 7.7 µM; in data set [10] it was 140 µM. Further, the “more potent in rat H4IIE than in human MCF-7 cells” value in data set [9] was “approximately 20 fold”. In addition, the “concentration inducing ~20% of the maximal response of 10 nM TCDD” value in data set [6] came out at 1 µM; in data set [7] (human MCF-7 cells, CYP1A1 mRNA), 10 µM.
For the compound `Clc1cc2c(cc1Cl)Oc1cc(Cl)c(Cl)cc1O2` [TCDD, 2,3,7,8-tetrachlorodibenzo-p-dioxin, reference compound], the EC50 is 0.000113 µM in data set [6] and 0.000661 µM in [7]. Besides, the “potency lower in human MCF-7 than in rat H4IIE cells” value in data set [7] (ratio of CYP1A1 mRNA EC50s, p<0.0001) came out at 6 fold.
Consider `O=c1cc(-c2ccccc2)oc2cc(O)cc(O)c12` [chrysin], for which the “AhR activity (in words)” value in [11] is reported as “partial agonist”. For the same compound, the “AhR antagonistic effect (in words)” value in [12] was “no antagonistic effects”.
Turning to `O=c1c(O)c(-c2ccccc2)oc2cc(O)cc(O)c12` [galangin], the “AhR activity (in words)” value in data set [13] was “AhR antagonist”.
On to `O=c1c(O)c(-c2ccc(O)cc2)oc2cc(O)cc(O)c12` [kaempferol], for which the “AhR activity (in words)” value in [14] is listed as “antagonist”.
For `O=c1c(O)c(-c2ccc(O)c(O)c2)oc2cc(O)cc(O)c12` [quercetin, Quercetin], the “AhR activity (in words)” value in data set [14] is “AhR agonist”.
